One data set deals with Monocyte. Briefly: Cytotoxicity against human monocytes assessed as reduction in LDH release at 1 to 10 uM after 2 to 24 hrs by CytoTox96 nonradioactive assay. The settings on record: dose lower 1 µM, time lower 2 hrs, dose upper 10 µM, time upper 24 hrs. The class given is cell-based. The method in brief: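 Monocytes at 4 × 10^5/mL in monocyte medium treated 2 or 24 h at 37 °C, 5% CO2, with 0.1% DMSO vehicle. LDH release measured by CytoTox 96 kit, with Triton X-100 (0.8%) defining maximum release.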
Background: LDH leaks from cells whose membrane has failed.

For another data set, the system named is Mus musculus. Briefly: Antiinflammatory activity in zymosan-induced CD-1 mouse peritonitis model assessed as reduction in LTC4 level at 3 mg/kg, po preincubated with compound for 60 mins followed by zymosan addition and measured after 30 mins by ELISA. The class given is functional, organism-based. The settings on record: time 90.0 min. The method in brief:
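Oral dosing at 3 mg/kg in zymosan-induced peritonitis; mice killed 30 min after zymosan; LTC4 in peritoneal exudate measured by ELISA; two-tailed unpaired t-test of log data.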

Active and inactive are the calls of the source. No cut-off for these calls is given here.

Take `Cc1c(C)c2c(c(C)c1O)CC[C@@](C)(CCCC(C)CCCC(C)CCCC(C)C(=O)O)O2` (some centres not stated): the Activity entry with Monocyte is recorded as “Non-Toxic”.

As to `CC(c1cc2ccccc2s1)N(O)C(N)=O` (configuration not stated), the result with Mus musculus was inactive.

Values taken from ChEMBL document CHEMBL4834471 (J Med Chem, 2021).
